Experiments:
[1] = biological target: Human immunodeficiency virus type 1 protease (Human immunodeficiency virus 1, UniProt Q72874); assay: Inhibitory constant against HIV-1 protease
Procedure, shortened: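 HIV-1 proteinase expressed in E. coli JM 105 and purified to homogeneity. Initial rates were taken from the absorbance decrease at 298 nm. IC50 came from a fit of the initial velocities. Ki was derived from IC50 accounting for enzyme, substrate and Km. Mean of two determinations.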

[2] = system: Human immunodeficiency virus 1; assay: Antiviral activity by observing cytopathic effect induced by HIV-1 strain IIIB in de novo infected MT-4 cells; format: functional, organism-based; conditions: Human immunodeficiency virus 1, MT4

| Structure (SMILES) | Ki [1] | IC50 [2] |
| --- | --- | --- |
| CC(C)[C@H](NC(=O)CCCCCN)C(=O)N[C@@H](Cc1ccccc1)[C@@H](O)[C@@H](NCc1ccccc1)C(=O)N[C@H](C(=O)NCc1ccccc1)C(C)C | 33 nM | > 3000 nM |
| CC(C)[C@H](NC(=O)[C@H](NCc1ccccc1)[C@H](O)[C@H](Cc1ccccc1)NC(=O)[C@H](C)NC(=O)OCc1ccccc1)C(=O)NCc1ccccc1 | 34 nM | > 3000 nM |
| CC(C)[C@H](NC(=O)OC(C)(C)C)C(=O)N[C@@H](Cc1ccccc1)[C@@H](O)[C@@H](NCc1ccccc1)C(=O)N[C@H](C(=O)NCc1ccccc1)C(C)C | 215 nM | > 3000 nM |
| CC(C)[C@H](NC(=O)OCc1ccccc1)C(=O)N[C@@H](Cc1ccccc1)[C@@H](O)[C@@H](NCc1cccc2ccccc12)C(=O)N[C@H](C(=O)NCc1ccccc1)C(C)C | 26 nM | > 3000 nM |
| CC(C)C[C@H](NC(=O)[C@H](NCc1ccccc1)[C@H](O)[C@H](Cc1ccccc1)NC(=O)[C@@H](NC(=O)OCc1ccccc1)C(C)C)C(=O)NCc1ccccc1 | 44 nM | > 3000 nM |
| CC(C)[C@H](NC(=O)[C@H](NCc1ccccc1)[C@H](O)[C@H](Cc1ccccc1)NC(=O)[C@H](Cc1c[nH]c2ccccc12)NC(=O)OCc1ccccc1)C(=O)NCc1ccccc1 | 200 nM | > 3000 nM |
| CC(C)[C@H](NC(=O)OCc1ccccc1)C(=O)N[C@@H](Cc1ccccc1)[C@@H](O)[C@@H](NCc1ccc(Cl)cc1)C(=O)N[C@H](C(=O)NCc1ccccc1)C(C)C | 17 nM | 400 nM |
| CC(C)[C@H](NC(=O)OCc1ccccc1)C(=O)N[C@@H](Cc1ccccc1)[C@@H](O)[C@@H](NCc1ccc(Cl)cc1)C(=O)N[C@H](C(=O)NCc1nc2ccccc2[nH]1)C(C)C | 6.1 nM | 120 nM |
| CC(C)[C@H](NC(=O)OCc1ccccc1)C(=O)N[C@@H](Cc1ccccc1)[C@@H](O)[C@@H](NCc1ccccc1)C(=O)N[C@H](C(=O)NC(C)(C)C)C(C)C | 72 nM | > 3000 nM |
| CC(C)[C@H](NC(=O)OCc1ccccc1)C(=O)N[C@@H](Cc1ccccc1)[C@@H](O)[C@@H](NCc1ccccc1)C(=O)N[C@H](C(=O)NCc1ccccn1)C(C)C | 12 nM | 1140 nM |
| CC(C)[C@H](NC(=O)OCc1ccccc1)C(=O)N[C@@H](Cc1ccccc1)[C@@H](O)[C@@H](NCc1ccccc1)C(=O)N[C@H](C(=O)NCc1nc2ccccc2[nH]1)C(C)C | 13 nM | 140 nM |
| CCCCN[C@@H](C(=O)N[C@H](C(=O)NCc1ccccc1)C(C)C)[C@H](O)[C@H](Cc1ccccc1)NC(=O)[C@@H](NC(=O)OCc1ccccc1)C(C)C | 23 nM | > 3000 nM |
| CC(C)[C@H](NC(=O)OCc1ccccc1)C(=O)N[C@@H](Cc1ccccc1)[C@@H](O)[C@@H](NCCc1c[nH]c2ccccc12)C(=O)N[C@H](C(=O)NCc1ccccc1)C(C)C | 61 nM | > 3000 nM |
| CC(C)[C@H](NC(=O)OCc1ccccc1)C(=O)N[C@@H](Cc1ccccc1)[C@@H](O)[C@@H](NCc1ccccc1)C(=O)N[C@@H](CC(N)=O)C(=O)NCc1ccccc1 | 42 nM | > 3000 nM |
| CC(C)[C@H](NC(=O)OCc1ccccc1)C(=O)N[C@@H](Cc1ccccc1)[C@@H](O)[C@@H](NCCc1ccccc1)C(=O)N[C@H](C(=O)NCc1ccccc1)C(C)C | 34 nM | > 3000 nM |
| CC(C)[C@H](NC(=O)[C@H](NCc1ccccc1)[C@H](O)[C@H](Cc1ccccc1)NC(=O)[C@@H](NC(=O)OCc1ccccc1)c1ccccc1)C(=O)NCc1ccccc1 | 51 nM | > 3000 nM |
| CC(C)[C@H](NC(=O)OCc1ccccc1)C(=O)N[C@@H](Cc1ccccc1)[C@@H](O)[C@@H](NC1CCCCC1)C(=O)N[C@H](C(=O)NCc1ccccc1)C(C)C | 33.5 nM | 940 nM |
| CC(C)[C@H](NC(=O)OCc1ccccc1)C(=O)N[C@@H](Cc1ccccc1)[C@@H](O)[C@@H](NCc1ccccc1)C(=O)N[C@H](C(=O)NCCc1c[nH]c2ccccc12)C(C)C | 10.6 nM | > 3000 nM |
| CC(C)[C@H](NC(=O)OCc1ccccc1)C(=O)N[C@@H](Cc1ccccc1)[C@@H](O)[C@@H](Nc1ccc(-c2ccccc2)cc1)C(=O)N[C@H](C(=O)NCc1ccccc1)C(C)C | 59 nM | > 3000 nM |
| CC(C)[C@H](NC(=O)c1ccc2ccccc2n1)C(=O)N[C@@H](Cc1ccccc1)[C@@H](O)[C@@H](NCc1ccccc1)C(=O)N[C@H](C(=O)NCc1ccccc1)C(C)C | 10.2 nM | 1610 nM |

| Structure (SMILES) | Ki [1] | IC50 [2] |
| --- | --- | --- |
| CC(C)[C@H](NC(=O)OCc1ccccn1)C(=O)N[C@@H](Cc1ccccc1)[C@@H](O)[C@@H](NCc1ccccc1)C(=O)N[C@H](C(=O)NCc1ccccc1)C(C)C | 8.6 nM | 350 nM |
| CC[C@H](C)[C@H](NC(=O)[C@H](NCc1ccccc1)[C@H](O)[C@H](Cc1ccccc1)NC(=O)[C@@H](NC(=O)OCc1ccccc1)C(C)C)C(=O)NCc1ccccc1 | > 3000 nM | > 3000 nM |
| CC[C@@H](C)[C@H](NC(=O)OCc1ccccc1)C(=O)N[C@@H](Cc1ccccc1)[C@@H](O)[C@@H](NCc1ccccc1)C(=O)N[C@H](C(=O)NCc1ccccc1)C(C)C | 8.3 nM | > 3000 nM |
| CCOC(=O)[C@@H](NC(=O)[C@H](NCc1ccccc1)[C@H](O)[C@H](Cc1ccccc1)NC(=O)[C@@H](NC(=O)OCc1ccccc1)C(C)C)C(C)C | 1200 nM | > 3000 nM |
| CC(C)[C@H](NC(=O)[C@H](NCc1ccccc1)[C@H](O)[C@H](Cc1ccccc1)NC(=O)[C@H](Cc1cnc[nH]1)NC(=O)OCc1ccccc1)C(=O)NCc1ccccc1 | 29 nM | > 3000 nM |
| CC(C)[C@H](NC(=O)[C@H](NCc1ccccc1)[C@H](O)[C@H](Cc1ccccc1)NC(=O)[C@@H](NC(=O)N(C)Cc1nc2ccccc2[nH]1)C(C)C)C(=O)NCc1ccccc1 | 10.2 nM | 270 nM |
| CC(C)[C@H](NC(=O)OCc1ccccc1)C(=O)N[C@@H](Cc1ccccc1)[C@@H](O)[C@@H](NCCc1ccccn1)C(=O)N[C@H](C(=O)NCc1ccccc1)C(C)C | 200 nM | > 3000 nM |
| CC(C)[C@H](NC(=O)[C@H](NCc1ccccc1)[C@H](O)[C@H](Cc1ccccc1)NC(=O)[C@H](CO)NC(=O)OCc1ccccc1)C(=O)NCc1ccccc1 | 153 nM | 2500 nM |
| CC(C)[C@H](NC(=O)CCc1nc2ccccc2[nH]1)C(=O)N[C@@H](Cc1ccccc1)[C@@H](O)[C@@H](NCc1ccccc1)C(=O)N[C@H](C(=O)NCc1ccccc1)C(C)C | 9.9 nM | 180 nM |
| CC(C)[C@H](NC(=O)[C@H](NCc1ccccc1)[C@H](O)[C@H](Cc1ccccc1)NC(=O)[C@H](CCC(N)=O)NC(=O)OCc1ccccc1)C(=O)NCc1ccccc1 | 45 nM | 2000 nM |
| CC(C)[C@H](NC(=O)OCc1ccccc1)C(=O)N[C@@H](Cc1ccccc1)[C@@H](O)[C@@H](NCc1ccc(Br)cc1)C(=O)N[C@H](C(=O)NCc1ccccc1)C(C)C | 23 nM | 350 nM |
| CC(C)C[C@H](NC(=O)OCc1ccccc1)C(=O)N[C@@H](Cc1ccccc1)[C@@H](O)[C@@H](NCc1ccccc1)C(=O)N[C@H](C(=O)NCc1ccccc1)C(C)C | 65 nM | > 3000 nM |
| CC(C)[C@H](NC(=O)[C@H](NCc1ccccc1)[C@H](O)[C@H](Cc1ccccc1)NC(=O)[C@H](CC(N)=O)NC(=O)OCc1ccccc1)C(=O)NCc1ccccc1 | 10.4 nM | 1010 nM |
| CC(C)[C@H](NC(=O)OCc1ccccc1)C(=O)N[C@@H](Cc1ccccc1)[C@@H](O)[C@@H](Nc1ccccc1)C(=O)N[C@H](C(=O)NCc1ccccc1)C(C)C | 6.9 nM | 1340 nM |
| CC(C)[C@H](NC(=O)OCc1ccccc1)C(=O)N[C@@H](Cc1ccccc1)[C@@H](O)[C@@H](NCc1ccccc1)C(=O)N[C@H](C(=O)OCc1nc2ccccc2[nH]1)C(C)C | 29 nM | > 3000 nM |
| CC[C@H](NC(=O)OCc1ccccc1)C(=O)N[C@@H](Cc1ccccc1)[C@@H](O)[C@@H](NCc1ccccc1)C(=O)N[C@H](C(=O)NCc1ccccc1)C(C)C | 17.1 nM | 2000 nM |
| CC(C)[C@H](NC(=O)OCc1ccccc1)C(=O)N[C@@H](Cc1ccccc1)[C@@H](O)[C@@H](SCc1ccccc1)C(=O)N[C@H](C(=O)NCc1ccccc1)C(C)C | 10 nM | 330 nM |
| CC(C)[C@H](NC(=O)OCc1ccccc1)C(=O)N[C@@H](Cc1ccccc1)[C@@H](O)[C@@H](NCc1ccccc1)C(=O)N[C@@H](C(=O)NCc1ccccc1)C(C)(C)C.CC(C)[C@H](NC(=O)OCc1ccccc1)C(=O)N[C@@H](Cc1ccccc1)[C@@H](O)[C@@H](NCc1ccccc1)C(=O)N[C@H](C(=O)NCc1ccccc1)C(C)(C)C (stereo in doubt; 32(5:1)) | 20 nM |  |
| CC(C)[C@H](NC(=O)OCc1ccccc1)C(=O)N[C@@H](Cc1ccccc1)[C@@H](O)[C@@H](NCc1ccccc1)C(=O)N[C@@H](C(=O)NCc1ccccc1)C(C)(C)C.CC(C)[C@H](NC(=O)OCc1ccccc1)C(=O)N[C@@H](Cc1ccccc1)[C@@H](O)[C@@H](NCc1ccccc1)C(=O)N[C@H](C(=O)NCc1ccccc1)C(C)(C)C (stereo in doubt; 33(4:1)) | > 3000 nM | > 3000 nM |

Reference: ChEMBL document CHEMBL1127464, “Inhibitors of HIV-1 proteinase containing 2-heterosubstituted 4-amino-3-hydroxy-5-phenylpentanoic acid: synthesis, enzyme inhibition, and antiviral activity” (J Med Chem, 1994)
